Assay results published in ChEMBL document CHEMBL1926614, “Substituted thiazoles V. synthesis and antitumor activity of novel thiazolo[2,3-b]quinazoline and pyrido[4,3-d]thiazolo[3,2-a]pyrimidine analogues” (2012).

Key:
Type in all cases: functional
[1] = test system: NCI-H23; test: Growth inhibition of human NCI-H23 cells at 10 uM after 48 hrs by coulter counting; conditions: NCI-H23, 48 h, read-out: GI
In short: (§1)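 Single-dose primary screen across the full NCI 60-cell-line panel. Stocks were made in DMSO and diluted in PBS to a final DMSO below 1%. Cultures at 6 × 10⁴ cells/ml were run in duplicate wells alongside PBS/DMSO vehicle controls at 37 °C in humidified 5% CO₂. Data were expressed as percent growth of treated cells.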

[2] = test system: MCF7; test: Growth inhibition of human MCF7 cells at 10 uM after 48 hrs by coulter counting; conditions: MCF7, 48 h, read-out: GI; in short: as §1
[3] = test system: NCI-H460; test: Growth inhibition of human NCI-H460 cells at 10 uM after 48 hrs by coulter counting; conditions: NCI-H460, 48 h, read-out: GI; in short: as §1
[4] = test system: NCI/ADR-RES; test: Growth inhibition of human NCI/ADR-RES cells at 10 uM after 48 hrs by coulter counting; conditions: read-out: GI; in short: as §1
[5] = test system: HCC 2998; test: Growth inhibition of human HCC2998 cells at 10 uM after 48 hrs by coulter counting; conditions: HCC 2998, 48 h, read-out: GI; in short: as §1
[6] = test system: SNB-19; test: Growth inhibition of human SNB19 cells at 10 uM after 48 hrs by coulter counting; conditions: SNB-19, 48 h, read-out: GI; in short: as §1
[7] = test system: SK-MEL-5; test: Growth inhibition of human SK-MEL-5 cells at 10 uM after 48 hrs by coulter counting; conditions: SK-MEL-5, 48 h, read-out: GI; in short: as §1
[8] = test system: K562; test: Growth inhibition of human K562 cells at 10 uM after 48 hrs by coulter counting; conditions: K562, 48 h, read-out: GI; in short: as §1
[9] = test system: DU-145; test: Growth inhibition of human DU145 cells at 10 uM after 48 hrs by coulter counting; conditions: DU-145, 48 h, read-out: GI; in short: as §1
[10] = test system: KM12; test: Growth inhibition of human KM12 cells at 10 uM after 48 hrs by coulter counting; conditions: KM12, 48 h, read-out: GI; in short: as §1
[11] = test system: T47D; test: Growth inhibition of human T47D cells at 10 uM after 48 hrs by coulter counting; conditions: read-out: GI
In short: (§2)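 Single-dose screen in the NCI 60 human tumor cell line panel (nine subpanels). Compounds dissolved in DMSO and diluted in phosphate buffered saline, keeping final DMSO below 1%. Added in duplicate wells to cells at 6 × 10⁴ cells/ml. Controls held PBS and DMSO at matching dilutions. Incubated at 37 °C, humidified, 5% CO₂. Reported as percent growth of treated cells.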

[12] = test system: HCT-116; test: Growth inhibition of human HCT116 cells at 10 uM after 48 hrs by coulter counting; conditions: HCT-116, 48 h, read-out: GI; in short: as §1
[13] = test system: NCI-H522; test: Growth inhibition of human NCI-H522 cells at 10 uM after 48 hrs by coulter counting; conditions: NCI-H522, 48 h, read-out: GI; in short: as §1
[14] = test system: LOX IMVI; test: Growth inhibition of human LOXIMVI cells at 10 uM after 48 hrs by coulter counting; conditions: read-out: GI; in short: as §1
[15] = test system: UACC-62; test: Growth inhibition of human UACC62 cells at 10 uM after 48 hrs by coulter counting; conditions: UACC-62, 48 h, read-out: GI; in short: as §2
[16] = test system: IGROV-1; test: Growth inhibition of human IGROV1 cells at 10 uM after 48 hrs by coulter counting; conditions: IGROV-1, 48 h, read-out: GI; in short: as §1
[17] = test system: A549; test: Growth inhibition of human A549 cells at 10 uM after 48 hrs by coulter counting; conditions: A549, 48 h, read-out: GI; in short: as §1
[18] = test system: SK-MEL-28; test: Growth inhibition of human SK-MEL-28 cells at 10 uM after 48 hrs by coulter counting; conditions: SK-MEL-28, 48 h, read-out: GI; in short: as §1
[19] = test system: HOP-62; test: Growth inhibition of human HOP62 cells at 10 uM after 48 hrs by coulter counting; conditions: HOP-62, 48 h, read-out: GI; in short: as §1
[20] = test system: HL-60(TB); test: Growth inhibition of human HL-60(TB) cells at 10 uM after 48 hrs by coulter counting; conditions: HL-60, 48 h, read-out: GI
In short: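 Test compound was dissolved in DMSO and diluted in phosphate-buffered saline to a final DMSO level below 1%. Dilutions were plated in duplicate with cell culture at 6 × 10⁴ cells/ml. Vehicle controls held PBS and DMSO at matching dilutions. Incubation was at 37 °C, humidified, under 5% CO₂. Data were reported as percent growth of treated cells.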

[21] = test system: BT-549; test: Growth inhibition of human BT549 cells at 10 uM after 48 hrs by coulter counting; conditions: BT-549, 48 h, read-out: GI; in short: as §1
[22] = test system: SF-295; test: Growth inhibition of human SF295 cells at 10 uM after 48 hrs by coulter counting; conditions: SF-295, 48 h, read-out: GI; in short: as §1
[23] = test system: MDA-MB-435; test: Growth inhibition of human MDA-MB-435 cells at 10 uM after 48 hrs by coulter counting; conditions: MDA-MB-435, 48 h, read-out: GI; in short: as §1
[24] = test system: ACHN; test: Growth inhibition of human ACHN cells at 10 uM after 48 hrs by coulter counting; conditions: read-out: GI; in short: as §1
[25] = test system: CCRF-CEM; test: Growth inhibition of human CCRF-CEM cells at 10 uM after 48 hrs by coulter counting; conditions: read-out: GI; in short: as §1
[26] = test system: HT-29; test: Growth inhibition of human HT-29 cells at 10 uM after 48 hrs by coulter counting; conditions: HT-29, 48 h, read-out: GI; in short: as §1
[27] = test system: SF-268; test: Growth inhibition of human SF268 cells at 10 uM after 48 hrs by coulter counting; conditions: SF-268, 48 h, read-out: GI; in short: as §1
[28] = test system: NCI-H226; test: Growth inhibition of human NCI-H226 cells at 10 uM after 48 hrs by coulter counting; conditions: NCI-H226, 48 h, read-out: GI; in short: as §1
[29] = test system: UACC-257; test: Growth inhibition of human UACC257 cells at 10 uM after 48 hrs by coulter counting; conditions: UACC-257, 48 h, read-out: GI; in short: as §2
[30] = test system: UO-31; test: Growth inhibition of human UO31 cells at 10 uM after 48 hrs by coulter counting; conditions: UO-31, 48 h, read-out: GI; in short: as §2
[31] = test system: SNB-75; test: Growth inhibition of human SNB75 cells at 10 uM after 48 hrs by coulter counting; conditions: SNB-75, 48 h, read-out: GI; in short: as §1
[32] = test system: CAKI-1; test: Growth inhibition of human Caki1 cells at 10 uM after 48 hrs by coulter counting; conditions: CAKI-1, 48 h, read-out: GI; in short: as §1
[33] = test system: RPMI-8226; test: Growth inhibition of human RPMI8226 cells at 10 uM after 48 hrs by coulter counting; conditions: RPMI-8226, 48 h, read-out: GI; in short: as §1
[34] = test system: MOLT-4; test: Growth inhibition of human MOLT4 cells at 10 uM after 48 hrs by coulter counting; conditions: MOLT-4, 48 h, read-out: GI; in short: as §1
[35] = test system: OVCAR-4; test: Growth inhibition of human OVCAR4 cells at 10 uM after 48 hrs by coulter counting; conditions: OVCAR-4, 48 h, read-out: GI; in short: as §1
[36] = test system: U-251; test: Growth inhibition of human U251 cells at 10 uM after 48 hrs by coulter counting; conditions: U-251, 48 h, read-out: GI; in short: as §2
[37] = test system: EKVX; test: Growth inhibition of human EKVX cells at 10 uM after 48 hrs by coulter counting; conditions: read-out: GI; in short: as §1
[38] = test system: M14; test: Growth inhibition of human M14 cells at 10 uM after 48 hrs by coulter counting; conditions: M14, 48 h, read-out: GI; in short: as §1
[39] = test system: A498; test: Growth inhibition of human A498 cells at 10 uM after 48 hrs by coulter counting; conditions: A498, 48 h, read-out: GI; in short: as §1
[40] = test system: SK-MEL-2; test: Growth inhibition of human SK-MEL-2 cells at 10 uM after 48 hrs by coulter counting; conditions: SK-MEL-2, 48 h, read-out: GI; in short: as §1
[41] = Growth inhibition of human NCI-322M cells at 10 uM after 48 hrs by coulter counting; conditions: read-out: GI; in short: as §1
[42] = test system: SF-539; test: Growth inhibition of human SF539 cells at 10 uM after 48 hrs by coulter counting; conditions: SF-539, 48 h, read-out: GI; in short: as §1

For `CC1=CSC2=NC3=C(CCC/C3=C\c3ccccc3)C(c3ccccc3)N12` (configuration not stated), the inhibition of growth at 10 µM [1] was > 10%, the inhibition of growth at 10 µM [2] was > 10% and the inhibition of growth at 10 µM [3] was > 10%. For the same molecule, the inhibition of growth at 10 µM [4] was > 10%, the inhibition of growth at 10 µM [5] was > 10% and the inhibition of growth at 10 µM [6] was > 10%. For the same molecule, the inhibition of growth at 10 µM [7] was > 10%, the inhibition of growth at 10 µM [8] was 13.8% and the inhibition of growth at 10 µM [9] was > 10%. The inhibition of growth at 10 µM [10] was > 10%, the inhibition of growth at 10 µM [11] was > 10% and the inhibition of growth at 10 µM [12] was > 10%. The inhibition of growth at 10 µM [13] was > 10%, the inhibition of growth at 10 µM [14] was > 10% and the inhibition of growth at 10 µM [15] was > 10%. The inhibition of growth at 10 µM [16] was > 10%, the inhibition of growth at 10 µM [17] was > 10% and the inhibition of growth at 10 µM [18] was > 10%. For the same molecule, the inhibition of growth at 10 µM [19] was > 10%, the inhibition of growth at 10 µM [20] was > 10% and the inhibition of growth at 10 µM [21] was > 10%. The inhibition of growth at 10 µM [22] was > 10%, the inhibition of growth at 10 µM [23] was > 10% and the inhibition of growth at 10 µM [24] was > 10%. The inhibition of growth at 10 µM [25] was > 10%, the inhibition of growth at 10 µM [26] was > 10% and the inhibition of growth at 10 µM [27] was > 10%. The inhibition of growth at 10 µM [28] was 11.2%, the inhibition of growth at 10 µM [29] was > 10% and the inhibition of growth at 10 µM [30] was 28.8%. The inhibition of growth at 10 µM [31] was 13.3%, the inhibition of growth at 10 µM [32] was 11.4% and the inhibition of growth at 10 µM [33] was > 10%. For the same molecule, the inhibition of growth at 10 µM [34] was > 10%, the inhibition of growth at 10 µM [35] was > 10% and the inhibition of growth at 10 µM [36] was > 10%. The inhibition of growth at 10 µM [37] was > 10%, the inhibition of growth at 10 µM [38] was > 10% and the inhibition of growth at 10 µM [39] was > 10%. The inhibition of growth at 10 µM [40] was > 10%, the inhibition of growth at 10 µM [41] was > 10% and the inhibition of growth at 10 µM [42] was > 10%.
